Measured values from the array DNA melting data of Ke et al. (doi:10.1101/2024.01.08.574731).

Key:
[1] = folding enthalpy; higher = less favourable; fluorescence melt of hairpins on a sequencing array, two-state fit; conditions: sodium 0.088 M
How it was run: (§1)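 Melting temperature and folding enthalpy were obtained by bootstrapped two-state fitting. Fits used Cy3 fluorescence of library hairpins with annealed Cy3 and quencher oligos on a sequenced MiSeq flow cell, imaged in 50 mM Na-HEPES pH 8.0, 25 mM NaCl in 2.5 °C steps up to 60 °C and normalised to pre-quench Cy3 and control constructs. Four replicates were combined by inverse-variance weighting, and fitted temperatures were raised by 9.35 °C to match UV melts.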

[2] = melting temperature; fluorescence melt of hairpins on a sequencing array, two-state fit, raised by 9.35 °C to match UV melts; conditions: sodium 0.088 M
How it was run: as §1

Row | Sequence | folding enthalpy [1] | Tm [2]
1 | GATCTAGGTTTAGATC ((((((....)))))) | -28.5 kcal/mol | 41.1 °C
2 | GGCATAGGAAACCATGCC (((((.(....).))))) | -30 kcal/mol | 48.7 °C
3 | GCGATCCGAAAGGACGC (((.(((....)))))) | -37.7 kcal/mol | 61.3 °C
4 | GCTTCCGAAAGGATAAGC ((((((....)))..))) | -22.8 kcal/mol | 44.2 °C
5 | GATCATTGCCATGATC ((((((....)))))) | -39.3 kcal/mol | 46.4 °C
6 | GACACGCGAAAGCGAGTC (((.(((....))).))) | -24.3 kcal/mol | 60.5 °C
7 | GCGCACGAAAGTGGCCGC ((((((....)))..))) | -19.4 kcal/mol | 54.1 °C
8 | GCGCAACGAAAGTTCCGC (((.(((....))).))) | -30.5 kcal/mol | 49.3 °C
9 | GATCTACAAGTAGATC ((((((....)))))) | -34.2 kcal/mol | 48.2 °C
10 | GAAAGGGAAACCTTTC ((((((....)))))) | -30 kcal/mol | 47 °C
11 | GGTCCCGGAAACGGAACC (((.(((....))).))) | -36 kcal/mol | 48 °C
12 | GACGTGGCGAAAGCCGTC (((..(((....)))))) | -16.5 kcal/mol | 50.4 °C
13 | GTCCTACGAAAGTATGAC (((.(((....))).))) | -32.3 kcal/mol | 41.9 °C
14 | GATCAATAATTGATC ((((((...)))))) | -23.8 kcal/mol | 40.3 °C
15 | GCAAGTGGAAACACCTGC (((.(((....))).))) | -25.3 kcal/mol | 40.5 °C
16 | GCTTCGCGAAAGCTACGC ((.(.((....)).).)) | -12.6 kcal/mol | 42.9 °C
17 | GACCACACGAAAGTGGTC (((..(((....)))))) | -30.9 kcal/mol | 57 °C
18 | GTGCACGAAAGTGCGCAC ((((((....)))..))) | -10.5 kcal/mol | 58 °C
19 | GCGACCGTCGC ((((...)))) | -26.8 kcal/mol | 45.5 °C
20 | GCACAACGAAAGTTCTGC (((.(((....))).))) | -26.1 kcal/mol | 36.8 °C
21 | GATCAAGGCGTTGATC ((((((....)))))) | -35.8 kcal/mol | 48.5 °C
22 | GATCAAGAGTTTGATC ((((((....)))))) | -29.6 kcal/mol | 41.4 °C
23 | GGCGACACGAAAGTGGCC (((..(((....)))))) | -15.1 kcal/mol | 53.1 °C

Row | Sequence | folding enthalpy [1] | Tm [2]
24 | GGTGCAGGAAACCACACC ((((..(....)..)))) | -21.4 kcal/mol | 34.9 °C
25 | GATCCTGGGAGGATC ((((((...)))))) | -33.8 kcal/mol | 51 °C
26 | GTGGGGCGAAAGCCCAC (((.(((....)))))) | -12.8 kcal/mol | 62.6 °C
27 | GGCCTGGGAAACTAGGCC (((((.(....).))))) | -49.7 kcal/mol | 59.2 °C
28 | GATCGGGTCGCCGATC ((((((....)))))) | -7.84 kcal/mol | 65.3 °C
29 | GCTGGGCGAAAGCCGTGC ((..(((....)))..)) | -18.2 kcal/mol | 47.6 °C
30 | GAAACGCCGAAAGGCTTC (((..(((....)))))) | -7.92 kcal/mol | 23.1 °C
31 | GGAGGAGCGAAAGCTTCC (((..(((....)))))) | -13.4 kcal/mol | 38.6 °C
32 | GGGCACGAAAGTGACCC ((((((....))).))) | -13.2 kcal/mol | 66.8 °C
33 | GCCTCAGGAAACTAAGGC ((((.((....)).)))) | -27.7 kcal/mol | 37.6 °C
34 | CGATCGGAAACGATTTCG ((((((....)))..))) | -20.4 kcal/mol | 30.2 °C
35 | GAGTTAGGAAACTAACCC (.(((((....))))).) | -17.4 kcal/mol | 30.4 °C
36 | GCGTTCGAACGC ((((....)))) | -36 kcal/mol | 56.9 °C
37 | GACTACCGAAAGGTGTC (((.(((....)))))) | -21.6 kcal/mol | 49.6 °C
38 | GGCTACGGAAACGTGGTC (.(.(((....))).).) | -27.8 kcal/mol | 42 °C
39 | GCTGGGCGAAAGCATAGC (((..((....))..))) | -22.9 kcal/mol | 54.2 °C
40 | GCCAAGGGAAACCCTGGC ((((.((....)).)))) | -31.9 kcal/mol | 52.2 °C
41 | GCGCGTCCGAAAGGACGC (((..(((....)))))) | -5.6 kcal/mol | 67.3 °C
42 | GAGCTACGAAAGTATCTC (((.(((....))).))) | -25.1 kcal/mol | 36.9 °C
43 | GTGGCACCGAAAGGTCAC (((..(((....)))))) | -14.9 kcal/mol | 42.6 °C
44 | GGTAAGTCGAAAGACACC (((..(((....)))))) | -17.9 kcal/mol | 37.3 °C
45 | GACCTCGGAAACGAGATC ((.((((....)))).)) | -20.3 kcal/mol | 40.5 °C
46 | GTCAGCGCGAAAGCGGAC (((..(((....)))))) | -15.6 kcal/mol | 46.6 °C

Row | Sequence | folding enthalpy [1] | Tm [2]
47 | GCTAACGGAAACGTTGGC ((.((((....)))).)) | -36.1 kcal/mol | 52.6 °C
48 | GATCATGAGTATGATC ((((((....)))))) | -31.1 kcal/mol | 46.7 °C
49 | GACGCGCCGAAAGGCGTC (((..(((....)))))) | -6.51 kcal/mol | 37.7 °C
50 | GCCCCCCGAAAGGGCGGC (((.(((....))).))) | -32.6 kcal/mol | 60.2 °C
51 | GATCAGTGTCTGATC ((((((...)))))) | -34.8 kcal/mol | 50 °C
52 | GCAAACCGAAAGGTATGC (((.(((....))).))) | -37.5 kcal/mol | 53.4 °C
53 | GATCAAACTGTTGATC ((((((....)))))) | -25.7 kcal/mol | 41 °C
54 | GTTCAACGAAAGTTAAAC (((.(((....))).))) | -18.6 kcal/mol | 30.7 °C
55 | GAGCCTGGAAACGGGTTC ((.((.(....).)).)) | -27.5 kcal/mol | 36.4 °C
56 | GAAGGTGGAAACACTTTC (((.(((....))).))) | -24.9 kcal/mol | 38 °C
57 | GCCTCGCGAAAGCAACGC ((.(.((....)).).)) | -5.96 kcal/mol | 23.4 °C
58 | GCCATACGAAAGTAAGGC (((.(((....))).))) | -35.1 kcal/mol | 52.6 °C
59 | GGTGTCGAAAGACCCACC ((((((....)))..))) | -12.1 kcal/mol | 45.1 °C
60 | GCGAAGCGAAAGCGTCGC ((((.((....)).)))) | -21.3 kcal/mol | 68.7 °C
61 | GTTGCGCGAAAGCGGAAC (((.(((....))).))) | -30.9 kcal/mol | 67.6 °C
62 | GCGCCTCGAAAGAGCGC (((.(((....)))))) | -35.9 kcal/mol | 67.4 °C
63 | GCAAAGCGAAAGCTATGC (((.(((....))).))) | -33.5 kcal/mol | 52 °C
64 | GCTGGCGGAAACACCAGC (((((.(....).))))) | -40.8 kcal/mol | 53.5 °C
65 | GCTCGTCGAAAGACAGC (((.(((....)))))) | -29.6 kcal/mol | 51.4 °C
66 | GTACACGGAAACGTGTAC (((((((....))))))) | -37.7 kcal/mol | 63.4 °C
67 | GCGTTACGACGC ((((....)))) | -25.9 kcal/mol | 56.8 °C
68 | GCACTCGAAAGAGTGTGC ((((((....)))..))) | -20.1 kcal/mol | 63.8 °C
69 | GCGGGCTCCCGC ((((....)))) | -23.8 kcal/mol | 66 °C

Row | Sequence | folding enthalpy [1] | Tm [2]
70 | GATCGGCAACCGATC ((((((...)))))) | -36.7 kcal/mol | 54.6 °C
71 | GAGAACCGAAAGGTCTC (((.(((....)))))) | -20.6 kcal/mol | 48.1 °C
72 | GACCGACCGAAAGGTGTC (((..(((....)))))) | -15.8 kcal/mol | 35.9 °C
73 | GGCCGCCGAAAGGCGCC (((.(((....)))))) | -12.8 kcal/mol | 68.2 °C
74 | GGGGGTCGAAAGACTCCC (((.(((....))).))) | -43.5 kcal/mol | 63.4 °C
75 | GCTGAGGGAAACCTTAGC (((.(((....))).))) | -33.7 kcal/mol | 47.1 °C
76 | CGCGGAATTCTCCGCG ((((((....)))))) | -32 kcal/mol | 69.3 °C
77 | GATCAATAGTTTGATC ((((((....)))))) | -30.6 kcal/mol | 42.7 °C
78 | GATCAACTAGTTGATC ((((((....)))))) | -38.6 kcal/mol | 56.3 °C
79 | GCTGTCGAAAGACGAGC ((((((....))).))) | -25.6 kcal/mol | 54.1 °C
80 | GGTGCGGGAAACTGCGCC ((.((.(....).)).)) | -49.1 kcal/mol | 52.7 °C
81 | GATCACTCCCGTGATC ((((((....)))))) | -47.2 kcal/mol | 55.8 °C
82 | GAGCGCGAAAGCGCCCTC ((((((....)))..))) | -7.61 kcal/mol | 46.8 °C
83 | CGTTTTCGGAAACGAACG (((..(((....)))))) | -12.1 kcal/mol | 37 °C
84 | CGCGCGGAAACGCCAGCG ((((((....)))..))) | -23 kcal/mol | 53.9 °C
85 | GCGGGGCGAAAGCCTGGC ((..(((....)))..)) | -19.2 kcal/mol | 57.8 °C
86 | GTTCGTGGAAACATGAAC ((((.((....)).)))) | -37.7 kcal/mol | 47.5 °C
87 | GATATGGGAAACTATATC (((((.(....).))))) | -23.2 kcal/mol | 33.8 °C
88 | GCGCACGGAAACATGCGC (((((.(....).))))) | -37.5 kcal/mol | 59 °C
89 | GTCAAGCCGAAAGGCGAC (((..(((....)))))) | -12.2 kcal/mol | 45.1 °C
90 | GATTGAGCGAAAGCTATC (((..(((....)))))) | -11.6 kcal/mol | 30.7 °C
91 | GCCGTCGAAAGACAAGGC ((((((....)))..))) | -32.8 kcal/mol | 55.2 °C
92 | GATCGATTACTCGATC ((((((....)))))) | -47.6 kcal/mol | 51 °C
